# From ChEMBL document CHEMBL3272210, “Effect of the solvent-dependent conformational system of hydroxyureas on predicted vs. observed log P” (J Med Chem, 1977)
# Experiments:
# L1210 = test: Antitumor activity against mouse L1210 cells xenografted in host assessed as growth inhibition treated ip for 9 days; assay type: functional
# Rattus norvegicus [1] = species on record: Rattus norvegicus; test: Inhibition of rat hepatoma ribonucleotide reductase using ATP and Me2SO solvent
# Summary of the method: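 Rat Novikoff ascites hepatoma reductase, partially purified, assayed in 8.3 mM phosphate pH 7, 2.1 mM ATP, 4.2 mM MgAc2, 0.04 mM ferrous ammonium sulfate, 6.3 mM DTT, 1.0 μM thioredoxin, 0.17 mM 32P-CDP. Inhibitor is predissolved in DMSO and diluted to 1% DMSO final, then added on ice before enzyme, followed by 30 min at 37 °C. Dowex-50 readout. ID50 extrapolated from four concentrations tested in duplicate.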
# Rattus norvegicus [2] = species on record: Rattus norvegicus; test: Inhibition of rat hepatoma ribonucleotide reductase using ATP and Me2SO solvent relative to hydroxyurea
# [3] = Octanol-water partition coefficient, log P of the compound after 72 hrs; assay type: physicochemical
# Summary of the method: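 Known amounts (100 mg, 500 mg, 1.0 g) are shaken in equal volumes of 1-octanol and water pH 7.4 for 72 h, the optimal time. The aqueous layer is lyophilized, and the recovered compound is weighed and purity-checked. Values were cross-checked by colorimetry or UV for some compounds.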
# Rattus norvegicus [4] = species on record: Rattus norvegicus; test: Inhibition of rat hepatoma ribonucleotide reductase using ATP
# Summary of the method: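 Partially purified rat Novikoff ascites hepatoma reductase (~0.2 mg) in pH 7 phosphate (8.3 mM) with 2.1 mM ATP, 4.2 mM MgAc2, Fe2+ (0.04 mM), 6.3 mM DTT, 1.0 μM rat thioredoxin and 0.17 mM 32P-CDP. Aqueous inhibitor is present before enzyme is added on ice, then 37 °C for 30 min. Perchloric acid stop, Dowex-50 product separation. Four concentrations, duplicate trials, ID50 by graphing/extrapolation.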
# Rattus norvegicus [5] = species on record: Rattus norvegicus; test: Inhibition of rat hepatoma ribonucleotide reductase using ATP relative to hydroxyurea
# Summary of the method: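 Same 32P-CDP reduction assay, 30 min, 37 °C, ATP 2.1 mM, aqueous inhibitor. Each determination includes hydroxyurea as positive control. ID50 (four levels, two trials each) is divided relative to that run's hydroxyurea ID50, and ratios are averaged across determinations.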
SMILES,ID50 (Rattus norvegicus [1]),Ratio (Rattus norvegicus [2]),logP at 72 h [3],ID50 (Rattus norvegicus [4]),Ratio (Rattus norvegicus [5]),T/C (L1210)
O=C(NO)Nc1ccc(Cl)cc1,–,–,1.39,–,–,–
O=C(NO)Nc1ccccc1,–,–,0.41,–,–,–
CC(C)(C)NC(=O)NO,400 µM,–,0.5,–,9.5,–
CC(C)NC(=O)NO,–,–,0.2,800 µM,19,<125%

# Further lines, with some results ahead:
ID50 (Rattus norvegicus [1]),Ratio (Rattus norvegicus [2]),logP at 72 h [3],ID50 (Rattus norvegicus [4]),Ratio (Rattus norvegicus [5]),SMILES,T/C (L1210)
340 µM,3.8,0.22,340 µM,3.8,CCCNC(=O)NO,146%
–,–,-0.46,100 µM,0.9,CN(O)C(N)=O,162%
–,–,-0.76,–,–,CCNC(=O)NO,137%
–,–,-1.27,110 µM,1,NC(=O)NO [HYDROXYUREA],291%
–,–,-0.1,170 µM,1.5,CCN(O)C(N)=O,168%
750 µM,–,0.32,–,6.8,CCCCNC(=O)NO,–
